Experimental findings from ChEMBL document CHEMBL1126566, “Studies on analogues of classical antifolates bearing the naphthoyl group in place of benzoyl in the side chain” (J Med Chem, 1993) are described below.

In general, Ki refers to a dissociation constant, usually derived from enzyme kinetics or from competition with a known ligand. By IC50 is commonly meant the concentration that gives 50% inhibition. The term inhibition denotes the change of the read-out against control, counted positive when it falls.

The test system of series [1] is L1210. As to the kind of experiment: Tested for transport into L1210 cells measured as cell influx. In kind it is functional, cell-based, Mus musculus.
Series [2] deals with L1210. As to the kind of experiment: Tested for the ability to inhibit growth in vitro against L1210. As to conditions: Mus musculus. In kind it is functional, cell-based.
The test system of the next series is HL-60. As to the kind of experiment: Tested for the ability to inhibit growth in vitro against HL60. In kind it is functional, cell-based. As to conditions: Homo sapiens.
The subject of a further series is CCRF S-180. As to the kind of experiment: Tested for the ability to inhibit growth in vitro against S180. The following applies: Mus musculus. It is filed as functional, cell-based.
The subject of another series is CCRF-CEM. Put plainly: Percent inhibition of Folyl-polyglutamate synthase from CCRF-CEM cells. In kind it is cell-based. The arrangement: concentration or dose not given beside the values. The following applies: Homo sapiens, dose or concentration not given here. The gist of the method: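 FPGS was partially purified from CCRF-CEM cells by (NH₄)₂SO₄ fractionation and gel sieving, with no detectable γ-glutamyl hydrolase. Product was separated on DEAE-cellulose. Percent inhibition is reported.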

The nature of series [3]: Activity relative to saturating aminopterine at 100 uM against CCRF-CEM Folyl-polyglutamate synthetase. It is filed as ADME. As to conditions: human. The gist of the method: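 FPGS from CCRF-CEM cells: freeze-thawed lysates fractionated by (NH₄)₂SO₄ (0–40% saturation pellet) and gel sieving, stored at –90 °C in 20% glycerol, free of detectable γ-glutamyl hydrolase. Product was separated on DEAE-cellulose minicolumns. Run in duplicate or triplicate, and each experiment was repeated at least once.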

The target in series [4] is T1, Folylpolyglutamate synthase, mitochondrial (Mus musculus) (UniProt P48760).
T1 sequence (whole entry): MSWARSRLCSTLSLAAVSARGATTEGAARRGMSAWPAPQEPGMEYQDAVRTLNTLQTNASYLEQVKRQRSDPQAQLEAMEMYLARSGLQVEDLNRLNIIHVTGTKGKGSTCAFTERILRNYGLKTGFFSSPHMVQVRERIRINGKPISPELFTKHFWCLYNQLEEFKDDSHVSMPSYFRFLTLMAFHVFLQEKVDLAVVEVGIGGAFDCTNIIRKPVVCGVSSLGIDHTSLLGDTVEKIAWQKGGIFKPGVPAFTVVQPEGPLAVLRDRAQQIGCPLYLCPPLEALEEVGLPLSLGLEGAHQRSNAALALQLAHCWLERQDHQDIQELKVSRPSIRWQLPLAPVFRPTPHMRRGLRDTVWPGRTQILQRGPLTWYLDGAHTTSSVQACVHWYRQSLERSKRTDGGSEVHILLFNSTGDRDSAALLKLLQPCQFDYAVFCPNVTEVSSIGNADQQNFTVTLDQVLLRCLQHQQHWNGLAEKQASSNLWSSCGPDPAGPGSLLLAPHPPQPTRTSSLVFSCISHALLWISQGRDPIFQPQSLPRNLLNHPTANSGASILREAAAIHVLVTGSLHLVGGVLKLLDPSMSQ
As to the kind of experiment: Specific activity of L1210 Folyl-polyglutamate synthase. In short, it runs like this:
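FPGS from L1210 cells was assayed by [³H]glutamate ligation, like the human enzyme assay. Each folate substrate was at 100 μM, and only specific activity was measured.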

The target in series [5] is T2, Dihydrofolate reductase (Mus musculus, UniProt P00375).
T2 sequence (P00375 whole entry): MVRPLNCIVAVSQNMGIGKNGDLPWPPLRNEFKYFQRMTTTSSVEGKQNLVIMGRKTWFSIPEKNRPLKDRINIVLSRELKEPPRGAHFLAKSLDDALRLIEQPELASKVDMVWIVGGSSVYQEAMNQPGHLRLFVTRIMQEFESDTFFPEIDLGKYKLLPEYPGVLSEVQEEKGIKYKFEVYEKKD
As to the kind of experiment: Inhibitory activity of Dihydrofolate reductase in L1210 cells. It is filed as cell-based.

In series [6] the target is T3, Dihydrofolate reductase (Pneumocystis carinii, UniProt P16184).
T3 sequence (P16184 whole entry): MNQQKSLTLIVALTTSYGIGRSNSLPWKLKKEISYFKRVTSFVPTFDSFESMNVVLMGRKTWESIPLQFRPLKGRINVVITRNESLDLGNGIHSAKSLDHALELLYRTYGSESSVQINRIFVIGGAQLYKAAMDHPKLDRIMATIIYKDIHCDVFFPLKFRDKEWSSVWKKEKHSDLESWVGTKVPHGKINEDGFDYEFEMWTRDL
Put plainly: Tested for inhibition against Dihydrofolate reductase from Pneumocystis carinii.

Structures are written as SMILES.

`CN(Cc1cnc2nc(N)nc(N)c2c1)c1ccc(C(=O)NC(CCC(=O)O)C(=O)O)c2ccccc12` (stereo unspecified) yielded a Ki in the series on L1210 [1] of 780 nM. Moreover, the IC50 in the series with L1210 [2] is 2.3 nM; in the series on HL-60, 1.5 nM; in the series with CCRF S-180, 1.9 nM. Moreover, the inhibition in the series on CCRF-CEM is 23%.

For the compound `Nc1nc(N)c2nc(CNc3ccc(C(=O)NC(CCC(=O)O)C(=O)O)c4ccccc34)cnc2n1` (stereo unspecified), the figures for the inhibition constant Ki in the series with L1210 [1] and at Dihydrofolate reductase [5] were 920 nM and 0.00455 nM, respectively. Also, in series [3], the “Relative Vmax” value is recorded as 0.03. Also, the concentration for half-maximal inhibition (IC50) stood at 6 nM in the series on L1210 [2], 4.6 nM in the series with HL-60 and 5.9 nM in the series with CCRF S-180. Further, the Specific activity (pM hr-1 (mg of protein)-1) in series [4] was found to be 0.41. The compound also yielded an inhibition with CCRF-CEM of 12%.

In the case of `Nc1nc(N)c2cc(CNc3ccc(C(=O)NC(CCC(=O)O)C(=O)O)c4ccccc34)cnc2n1` (stereo unspecified), the inhibitory constant (Ki) in the series on L1210 [1] turned out to be 1520 nM; at Dihydrofolate reductase [5], 0.00365 nM. Also, the “Relative Vmax” value in [3] is on record as 0.01. Moreover, the half-inhibitory concentration (IC50) with L1210 [2] is 4.2 nM; in the series with HL-60, 1.4 nM; in the series with CCRF S-180, 3.9 nM; on Dihydrofolate reductase [6], 0.00053 nM. The inhibition in the series on CCRF-CEM turned out to be 21%.

Turning to `Nc1nc(N)c2cc(CNc3ccc(C(=O)NC(CCC(=O)O)C(=O)O)c4ccccc34)ccc2n1` (stereo unspecified), the Ki with L1210 [1] was determined as 900 nM; at Dihydrofolate reductase [5] it was 0.0052 nM. The figures for the IC50 in the series with L1210 [2], in the series on HL-60 and in the series on CCRF S-180 were 6.1 nM, 0.65 nM and 3.9 nM, respectively.
